In PubChem BioAssay AID822 (SRMLSC, 2007):
The source made the active and inactive calls.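 Rule for the calls: active = half-maximal effective dose for blocking growth of human endothelial cells at most 100 µM; inactive = the rest.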

assay: growth suppression of umbilical vein endothelial cells – cell-based, HUVEC, ATP luminescence, dose response (AID 822); conditions: HUVEC proliferation, viability ATP luminescence; at 10 µM (top of the series);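 note: cells exposed to compound for 72 h before the ATP read; 100% = median luminescence of untreated cell-only control wells on each plate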
Outline: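 Assay system: HUVEC primary endothelial cells, low passage (≤12) / Input: 1250 cells per well / Compound dosing: dose series 0.039 to 20 µM, DMSO 0.2% / Timing: 72 h compound exposure at 37 °C / Measured by: CellTiter-Glo ATP luminescence / Read-out: percent viability relative to median untreated cell signal, EC50 via four-parameter fit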

| Compound | viability |
| --- | --- |
| COc1cccc(C(=O)Oc2c(CN3CCOCC3)cc(Cl)c3cccnc23)c1 | 84% (inactive) |

same assay, conditions: HUVEC proliferation, viability ATP luminescence; at 20 µM (top of the series)

| Compound | viability |
| --- | --- |
| CCn1c(Cc2ccc(OC)cc2)nnc1SCC(=O)Nc1cccc(C(=O)OC)c1 | 81.8% (inactive) |
| CCOc1ccc(NS(=O)(=O)c2ccc(OCC(=O)NCCCOC)cc2)cc1 | 94.4% (inactive) |
| CC1=CC(C)(C)Nc2ccc(OC(=O)CN3C(=O)C4CCCCC4C3=O)cc21 (configuration not stated) | 91% (inactive) |
| Cc1ccc(-n2nnnc2SCC(=O)Nc2ccc3c(c2)COC3=O)cc1C | 91.3% (inactive) |
| CCOc1ccc(OCc2ccc(C(=O)NCC3CCCO3)o2)cc1 (configuration not stated) | 116% (inactive) |
| Cn1c(=O)c2cc(NCc3ccccc3)nnc2n(C)c1=O | 92.6% (inactive) |
| Cc1ccc(-n2c(SCC(=O)Nc3nccs3)nc3c(c2=O)SCC3)cc1 | 100% (inactive) |
| COc1ccc(OC)c2sc(N3CCCCC3)nc12 | 88.4% (inactive) |
| Cc1ccc(Cn2c(=S)[nH]c3ccc(N4CCOCC4)cc3c2=O)o1 | 90.9% (inactive) |
| C=CCn1c(O)c(C2=c3ccccc3=NC2=O)s/c1=N/c1nccs1 | 85.2% (inactive) |
| O=C(COc1nc2ccccc2nc1N1CCOCC1)N1CCc2ccccc21 | 86.1% (inactive) |
| CCOC(=O)N1CCN(C(=O)c2nn(-c3ccc(C)cc3)c(=O)c3c2c2ccccc2n3C)CC1 | 89.2% (inactive) |
| CC1CCCC(NC(=O)C2CCN(S(=O)(=O)N3CCC4(CC3)OCCO4)CC2)C1C (configuration not stated) | 93.2% (inactive) |
| Cc1ccc(Cn2c(SCC(=O)Nc3cc(C)on3)nc3ccccc3c2=O)cc1 | 81.2% (inactive) |
| CC1(C)Cc2ccccc2C(NNC(=O)c2ccccn2)=N1 | 93.7% (inactive) |
| OC1(Cc2ccn[nH]2)CCCCC1 | 93.6% (inactive) |
| Nc1nc2ccccc2n1/N=C/c1ccc(-c2ccccc2)o1 | 90.9% (inactive) |
| Cn1c(NC(=O)c2cccc(Cn3cc(Cl)cn3)c2)nc2ccccc21 | 83.1% (inactive) |
| COc1ccc(OC)c(S(=O)(=O)N(C)CC(=O)N2CCN(c3ccc(F)cc3)CC2)c1 | 100% (inactive) |
| CC1CCCN(c2oc(-c3cccc4ccccc34)nc2C#N)C1 (configuration not stated) | 92.1% (inactive) |
| CSc1nnc2n(-c3ccc(C)cc3)c(=O)c3c4c(sc3n12)COC(C(C)C)C4 (configuration not stated) | 81.8% (inactive) |
| NC(=O)Cc1c[nH]c2cccc(O)c12 | 103% (inactive) |
| CCOc1cc(N2CCOCC2)c(OCC)cc1NC(=O)COc1ncnc2ccc(Br)cc12 | 91.2% (inactive) |
| Cc1ccc(-c2nnc(N3CCN(C(=O)CSc4ncn[nH]4)CC3)c3ccccc23)cc1 | 85.9% (inactive) |

| Compound | viability |
| --- | --- |
| O=C1CSC(c2ccccn2)N1Cc1cn2ccccc2n1 (configuration not stated) | 120% (inactive) |
| Cc1ccc(NC(=O)c2c(O)c3ccccc3n(C)c2=O)nc1 | 101% (inactive) |
| CC1=C(C)CS(=O)N(S(=O)(=O)c2ccc(Cl)cc2)C1 (configuration not stated) | 101% (inactive) |
| COc1ccc(CCn2c(=S)[nH]c3cc(C(=O)NCc4ccco4)ccc3c2=O)cc1OC | 102% (inactive) |
| Cn1c(=O)c2c(ncn2CC(=O)Nc2nc(-c3ccccc3Cl)cs2)n(C)c1=O | 89.5% (inactive) |
| CCOC(=O)c1ccc2c(c1)NC(=O)C(N1CCN(c3ccc(OC)cc3)CC1)S2 (configuration not stated) | 98% (inactive) |
| CSc1nncc(=O)[nH]1 | 96.7% (inactive) |
| CCC(C)(C)n1nnnc1C(c1cc2cc(C)cc(C)c2[nH]c1=O)N1CCN(Cc2ccc3c(c2)OCO3)CC1 (configuration not stated) | 80.5% (inactive) |
| COc1ccc(CCC(=O)N2CCN(C3CCCCC3)CC2)cc1 | 99.8% (inactive) |
| Cc1cc(C(=O)Nc2nc3ccc(S(C)(=O)=O)cc3s2)c(C)o1 | 82.9% (inactive) |
| O=C(CN1CCN(S(=O)(=O)c2ccc(F)cc2)CC1)Nc1ccc2c(c1)OCO2 | 116% (inactive) |
| CCn1c(SCC(=O)Nc2cc(C)on2)nc2sc3c(c2c1=O)CCCC3 | 86.3% (inactive) |
| O=C(Nc1nc(NC(=O)c2ccco2)n(-c2ccccc2)n1)c1ccccc1 | 84.5% (inactive) |
| O=C(Nc1cccnc1)c1ccc(Br)s1 | 90% (inactive) |
| CC1(C)CC(=O)c2cc(C(=O)NCc3ccco3)c(=O)n(-c3ccc(Cl)cc3)c2C1 | 97.2% (inactive) |
| COc1ccc(N2C(=O)CC(Sc3nnc(-c4ccccc4)o3)C2=O)cc1 (configuration not stated) | 95% (inactive) |
| Cc1nc2ccccc2n1CCc1nc2c3ccccc3nc(SCC(=O)NCc3ccco3)n2n1 | 86.4% (inactive) |
| O=C(/C=C/NNC(=O)c1ccccc1)c1ccccc1 | 109% (inactive) |
| Clc1ccc(Cn2cc(/C=N/n3cnnc3)c3ccccc32)c(Cl)c1 | 87.3% (inactive) |
| Cn1c(=O)cc(SCC(=O)NCC2COc3ccccc3O2)c2ccccc21 (configuration not stated) | 98.4% (inactive) |
| COc1ccc(-c2nnc(SCCc3ccccc3)n2N)cc1 | 108% (inactive) |
| O=C(Oc1ccccc1-c1nnco1)c1ccc(Cl)cc1 | 105% (inactive) |
| Cc1nn(C)c(C)c1NC(=O)CSc1nc(C2CC2)nc2c1cnn2-c1ccccc1 | 101% (inactive) |
| CC1(C)CC(NC(=O)c2coc(=O)c(Br)c2)CC(C)(C)N1 | 81% (inactive) |

| Compound | viability |
| --- | --- |
| CC(C)(C)c1ccc(-c2nnc(SCC(=O)O)n2N)cc1 | 106% (inactive) |
| CCn1nc(C(=O)NC2=NCCS2)c2ccccc2c1=O | 101% (inactive) |
| Cn1c(SCC(=O)Nc2ccc(N3CCOCC3)cc2)nnc1-c1ccccc1 | 103% (inactive) |
| Cc1cc(Cl)ccc1OCCCC(N)=O | 94% (inactive) |
| O=C(CCSc1ccc(Cl)cc1)N1CCN(c2ncccn2)CC1 | 94.5% (inactive) |
| O=C(Nc1ccc(-c2nc3c(ccc4ccccc43)o2)cc1)c1ccco1 | 90% (inactive) |
| CCC(=O)N1c2ccc(S(=O)(=O)CCC(=O)N3CCn4c3nc3ccccc34)cc2CC1C (configuration not stated) | 84.1% (inactive) |
| COc1ccc(Cl)cc1C(=O)n1nc(C)cc1C | 96.7% (inactive) |
| CC(C(=O)N1CCOCC1)N1C(=O)c2ccccc2C1=O (configuration not stated) | 105% (inactive) |
| Cc1sc2nc(SCC(=O)NCc3ccco3)n(CCc3ccccc3)c(=O)c2c1C | 91.5% (inactive) |
| c1ccc(CSc2nnc(-c3c[nH]c4ccccc34)o2)cc1 | 85.9% (inactive) |
| CC1(C)CSC(=S)N1S(=O)(=O)c1ccccc1 | 99.8% (inactive) |
| CN(CCO)c1cc(Sc2nc3ccccc3s2)c2nonc2c1[N+](=O)[O-] | 85.4% (inactive) |
| CCOC(=O)c1c(NC(=O)C2COc3ccccc3O2)sc(C(C)=O)c1C (configuration not stated) | 112% (inactive) |
| Cc1cc(C)n(-c2nc(Nc3ccccc3C)nc(-n3nc(C)cc3C)n2)n1 | 118% (inactive) |
| COc1ccccc1N1CCN(C(=O)c2ccc(Br)s2)CC1 | 97.5% (inactive) |
| CC1CC(C)CN(S(=O)(=O)c2ccc(C(=O)NCCCn3ccnc3)cc2)C1 (configuration not stated) | 88.4% (inactive) |
| CC(C)OC(=O)NCCOC(=O)Nc1cccc(Cl)c1 | 89.1% (inactive) |
| CC1=C(C)CS(=O)N(S(=O)(=O)c2ccccc2)C1 (configuration not stated) | 80.3% (inactive) |
| COCCn1c(C)cc(C(=O)CSc2nc3ccccc3o2)c1C | 96.1% (inactive) |
| COc1cccc2c(C)nc(Nc3nc(CSc4nnc(C)s4)cc(=O)[nH]3)nc12 | 101% (inactive) |
| C/C(=N\O)C(=O)C(CN1CCCCC1)CN1CCCCC1 | 81% (inactive) |
| CCOc1ccc(NC(=S)Nc2ccc(C)c([N+](=O)[O-])c2)cc1 | 88.7% (inactive) |
| COc1ccc(OC)c(C(=O)CSc2nnc(-c3ccc(OC)c(OC)c3)o2)c1 | 86.2% (inactive) |

| Compound | viability |
| --- | --- |
| Cc1ccc(NC(=O)C(C)N2C(=O)c3ccccc3C2=O)cc1 (configuration not stated) | 90.9% (inactive) |
| Cc1ccc(C(C#N)c2ccc(C(=O)c3ccc(F)cc3)cc2)cc1 (configuration not stated) | 84% (inactive) |
| N#CCC(=O)Nc1ncn(Cc2ccccc2Cl)n1 | 95.8% (inactive) |
| Cc1cc(NC(=O)c2cccc(S(=O)(=O)N3CC(c4ccccc4)CC3=O)c2)no1 (configuration not stated) | 91.3% (inactive) |
| Cc1ccc(-n2c(Cc3cccs3)nnc2SCC(=O)Nc2ccc(F)c(F)c2)cc1 | 82.4% (inactive) |
| CCOC(=O)c1ccc(NC(=O)c2c(C)[nH]c(C(=O)OCC)c2C)cc1 | 96.7% (inactive) |
| C=CCn1c(SCC(=O)NC(=O)NCc2ccco2)nc2sc(CC)cc2c1=O | 86.9% (inactive) |
| CC(C)(C)n1cnc2cc(NS(=O)(=O)c3ccccc3)ccc21 | 105% (inactive) |
| COc1ccc2[nH]cc(C(=O)CN3CCN(C4CCCCC4)CC3)c2c1 | 85.4% (inactive) |
| Clc1ccc(-c2nc(NCCN3CCOCC3)c3ccccc3n2)cc1 | 86% (inactive) |
| CCCC1(CCC)NC(=O)N(CC(=O)Nc2ccccc2OC)C1=O | 113% (inactive) |
| COc1ccc(NC(=O)CSc2nnc(CNC(=O)COc3ccc(Cl)cc3)o2)c(OC)c1 | 95.2% (inactive) |
| CN(C)C(=O)CSc1cccc2cccnc12 | 84.4% (inactive) |
| CCCS(=O)(=O)N1CCC(C(=O)N2CCC3(CC2)OCCO3)CC1 | 99.1% (inactive) |
| O=C(Nc1cccnc1)c1ccc(Oc2ccccc2)cc1 | 108% (inactive) |
| CCOc1ccc(-c2nn3c(-c4ccccc4)nnc3s2)cc1 | 83.3% (inactive) |
| CCCN(CCO)Cc1cccc(Br)c1 | 92.7% (inactive) |
| O=S1(=O)c2ccccc2N=NN1Cc1cc(Cl)cc(Cl)c1 | 84.9% (inactive) |
| c1ccc2c(c1)oc1c(NCCCN3CCOCC3)ncnc12 | 96.1% (inactive) |
| O=C(Cc1sc(-c2ccccc2Cl)nc1-c1ccccc1)Nc1ccc(F)cc1 | 83.5% (inactive) |
| CNC(=O)Cn1c(=O)n(C)c2ccccc21 | 91.8% (inactive) |
| Cc1cc(C(=O)OC(C)C(=O)Nc2cccc(S(=O)(=O)N3CCOCC3)c2)c(C)o1 (configuration not stated) | 101% (inactive) |
| O=C(CC1SCCNC1=O)Nc1cc(Cl)cc(Cl)c1 (configuration not stated) | 96.6% (inactive) |
| Cc1nc2cc(N3CCCCC3)c(NC(=O)c3cccnc3)cc2c(=O)n1Cc1ccccc1 | 89.3% (inactive) |
